Data reported in PMC5248944 (International Journal of Nanomedicine, 2017).

Key:
[1] = Dynamic dialysis at 4°C: drug–polymer interactions in TSOH, sol state; type: physicochemical; conditions: 5-FU 1.25 mg/mL, printed value is slope ×10^3
In short: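 Sol-state formulations were tested by dynamic dialysis at 4°C. The donor held 5 mL of formulation; the receiver held 100 mL of 0.08 M HCl with β-glycerophosphate. Receiver drug was measured at intervals. Each day's run order was control, two formulations, then control again on the same membrane, with a fresh membrane daily. Bound fraction was taken as 1−Ff from the log-linear slope.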

[2] = type: physicochemical; conditions: 35°C, 5-FU 1.25 mg/mL in donor phase; control slope = Km
In short: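 Dynamic dialysis was run at 35°C across porous cellulose (12.5 kDa cutoff). The donor held 5 mL of lyophilised-then-regenerated nanoparticles, plain drug solution, or drug with 0.25 mg/mL chitosan HCl; the receiver held 100 mL demineralised water under sink conditions. The receiver was sampled at intervals for HPLC (RP-18, 0.05 M KH2PO4/0.1% triethylamine, UV 266 nm). Ff came from the ln[(Cd/Cd0)×100]-vs-time slope; ≥3 repeats.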

## O=c1[nH]cc(F)c(=O)[nH]1 [Control, 5-fluorouracil]
[1]
  Modulus of straight-line slope (×10^3) ± SD (n=8): 5.06±0.75 1/minutes
[2]
  slope of straight line ± standard deviation, ln[(Cd/Cd0)×100] vs t: 0.841±0.029 hours
